Measured values from ChEMBL document CHEMBL1671805, “Biotin ergopeptide probes for dopamine receptors” (J Med Chem, 2011).
Activity calls are given as the source filed them. The rule behind the calls is not given here.

What was measured:
Ovis aries [1] = species on record: Ovis aries; assay: Displacement of [3H]-SCH23390 from dopamine D1 receptor in lamb brain striatum membranes at 25 uM; type: cell membranes; conditions: Membrane
In short: (§1)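 Lamb striatal membranes (0.5 mg prot/mL) in 50 mM Tris-HCl pH 7.4 with 10 mM MgCl2 were incubated 2 h at 22 C. Radioligand was 0.9 nM [3H]-SCH23390 (D1) or 0.7 nM [3H]-YM09151-2 (D2). Screens used 25 μM compound; competition used increasing concentrations. Nonspecific binding was taken with 10 μM SCH23390 (D1) or raclopride (D2). Bound ligand was filtered and counted. KD values came from a two-state dimer receptor model fit.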

[2] = biological target: T1, Adenosine receptor A1 (Homo sapiens) (UniProt P30542); assay: Displacement of [3H]-R-PIA from adenosine A1 receptor at 25 uM
T1 sequence (whole entry): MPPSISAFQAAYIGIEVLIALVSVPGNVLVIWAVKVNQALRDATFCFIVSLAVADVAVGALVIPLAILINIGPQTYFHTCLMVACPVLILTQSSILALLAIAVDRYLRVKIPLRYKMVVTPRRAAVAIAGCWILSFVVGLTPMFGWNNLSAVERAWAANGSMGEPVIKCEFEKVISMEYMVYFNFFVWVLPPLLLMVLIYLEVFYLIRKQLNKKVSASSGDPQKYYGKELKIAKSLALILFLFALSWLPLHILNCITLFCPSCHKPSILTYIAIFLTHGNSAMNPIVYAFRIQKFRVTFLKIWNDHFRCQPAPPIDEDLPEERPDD
In short: (§2)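 Membranes were incubated with 25 μM compound for 2 h at 22 C in 50 mM Tris-HCl pH 7.4 with 10 mM MgCl2 and 0.2 U/mL ADA. Radioligand was 1.0 nM [3H]-R-PIA (A1) or 1.6 nM [3H]ZM241385 (A2A). Nonspecific binding was taken with 10 μM DPCPX (A1) or ZM241385 (A2A). Separation was by GF/C filtration, then scintillation counting.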

[3] = biological target: Adenosine receptor A2a (Homo sapiens) (UniProt P29274); assay: Displacement of [3H]-ZM241385 from adenosine A2A receptor at 25 uM; in short: as §2
Chain of Adenosine receptor A2a (Homo sapiens) (P29274 whole entry): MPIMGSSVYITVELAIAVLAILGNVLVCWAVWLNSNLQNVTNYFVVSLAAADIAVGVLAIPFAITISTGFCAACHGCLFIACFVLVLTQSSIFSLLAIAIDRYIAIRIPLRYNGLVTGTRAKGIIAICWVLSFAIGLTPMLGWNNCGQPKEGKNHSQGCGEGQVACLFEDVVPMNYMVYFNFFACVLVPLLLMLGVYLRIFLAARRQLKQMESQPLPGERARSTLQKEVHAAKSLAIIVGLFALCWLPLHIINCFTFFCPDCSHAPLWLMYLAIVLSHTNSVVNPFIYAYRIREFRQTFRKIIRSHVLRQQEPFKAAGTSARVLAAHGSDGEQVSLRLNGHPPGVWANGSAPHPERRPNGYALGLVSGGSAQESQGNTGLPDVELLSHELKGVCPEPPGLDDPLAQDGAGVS

Ovis aries [4] = species on record: Ovis aries; assay: Displacement of [3H]-YM09151-2 from dopamine D2 receptor in lamb brain striatum membranes at 25 uM; type: cell membranes; conditions: Membrane; in short: as §1
[5] = Displacement of [3H]-YM09151-2 from dopamine D2 receptor high binding affinity site in lamb brain striatum membranes at 25 uM; type: cell membranes, Ovis aries, Membrane; in short: as §1
[6] = Displacement of [3H]-YM09151-2 from dopamine D2 receptor low binding affinity site in lamb brain striatum membranes at 25 uM; type: cell membranes, Ovis aries, Membrane; in short: as §1
[7] = Displacement of [3H]-SCH23390 from dopamine D1 receptor high binding affinity site in lamb brain striatum membranes at 25 uM; type: cell membranes, Ovis aries, Membrane; in short: as §1
[8] = Displacement of [3H]-SCH23390 from dopamine D1 receptor low binding affinity site in lamb brain striatum membranes at 25 uM; type: cell membranes, Ovis aries, Membrane; in short: as §1

Activity (Ovis aries [1]) | Activity (Ovis aries [4]) | SMILES | also measured
Active |  | CC(=O)N[C@@H](CCCCNC(=O)[C@@H](CCCCNC(=O)[C@@H]1CCCN1C(=O)[C@H](Cc1ccc([N+](=O)[O-])cc1)NC(=O)[C@@H](NC(=O)[C@@H]1C=C2c3cccc4[nH]cc(c34)C[C@H]2N(C)C1)C(C)C)NC(C)=O)C(N)=O | Activity [2]: Active; Activity [3]: Active
 | Active | CC(=O)N[C@@H](CCCCNC(=O)[C@@H](CCCCN)NC(=O)[C@@H]1CCCN1C(=O)[C@H](Cc1ccc([N+](=O)[O-])cc1)NC(=O)[C@@H](NC(=O)[C@@H]1C=C2c3cccc4[nH]cc(c34)C[C@H]2N(C)C1)C(C)C)C(N)=O | 
inactive | Active | CC(=O)N[C@@H](CCCCNC(=O)[C@H](N)CCCCNC(=O)[C@@H]1CCCN1C(=O)[C@H](Cc1ccc([N+](=O)[O-])cc1)NC(=O)[C@@H](NC(=O)[C@@H]1C=C2c3cccc4[nH]cc(c34)C[C@H]2N(C)C1)C(C)C)C(N)=O | 
 | Active | CC(=O)N[C@@H](CCCCNC(=O)c1ccc(C(=O)c2ccc(C(=O)NCCNC(=O)C3CCCN(C(=O)[C@H](Cc4ccc(F)cc4)NC(=O)[C@H](Cc4ccc([N+](=O)[O-])cc4)NC(=O)[C@@H]4C=C5c6cccc7[nH]cc(c67)C[C@H]5N(C)C4)C3)cc2)cc1)C(N)=O (stereo not given in full) | 
Active |  | CC(=O)N[C@@H](CCCCNC(=O)CCCCCNC(=O)[C@@H]1CCCN1C(=O)[C@H](Cc1ccc([N+](=O)[O-])cc1)NC(=O)[C@@H](NC(=O)[C@@H]1C=C2c3cccc4[nH]cc(c34)C[C@H]2N(C)C1)C(C)C)C(N)=O | Activity [2]: Active
 | Active | CC(=O)N[C@@H](CCCCNC(=O)[C@@H](CCCCNC(=O)C1CCCN(C(=O)[C@H](Cc2ccc(F)cc2)NC(=O)[C@H](Cc2ccc([N+](=O)[O-])cc2)NC(=O)[C@@H]2C=C3c4cccc5[nH]cc(c45)C[C@H]3N(C)C2)C1)NC(C)=O)C(N)=O (stereo not given in full) | Activity [2]: Active; Activity [3]: Active
 | Active | CC(=O)N[C@@H](CCCCNC(=O)c1ccc(-c2ccc(C(=O)NCCNC(=O)C3CCCN(C(=O)[C@H](Cc4ccc(F)cc4)NC(=O)[C@H](Cc4ccc([N+](=O)[O-])cc4)NC(=O)[C@@H]4C=C5c6cccc7[nH]cc(c67)C[C@H]5N(C)C4)C3)cc2)cc1)C(N)=O (stereo not given in full) | 
 | Active | CC(=O)N[C@@H](CCC(=O)Nc1ccc(-c2ccc(NC(=O)C3CCCN(C(=O)[C@H](Cc4ccc(F)cc4)NC(=O)[C@H](Cc4ccc([N+](=O)[O-])cc4)NC(=O)[C@@H]4C=C5c6cccc7[nH]cc(c67)C[C@H]5N(C)C4)C3)cc2)cc1)C(N)=O (stereo not given in full) | 
 | Active | CC(=O)N[C@@H](CCCCNC(=O)CCCC(=O)NCCNC(=O)C1CCCN(C(=O)[C@H](Cc2ccc(F)cc2)NC(=O)[C@H](Cc2ccc([N+](=O)[O-])cc2)NC(=O)[C@@H]2C=C3c4cccc5[nH]cc(c45)C[C@H]3N(C)C2)C1)C(N)=O (stereo not given in full) | 
 | Active | CC(=O)N[C@@H](CCCCNC(=O)C1CCCN(C(=O)[C@H](Cc2ccc(F)cc2)NC(=O)[C@H](Cc2ccc([N+](=O)[O-])cc2)NC(=O)[C@@H]2C=C3c4cccc5[nH]cc(c45)C[C@H]3N(C)C2)C1)C(N)=O (stereo not given in full) | 

More lines, now with the values behind:

SMILES | Activity (Ovis aries [1]) | Activity (Ovis aries [4]) | also measured
CC(=O)N[C@@H](CCC(=O)Nc1ccc(-c2ccc(NC(=O)[C@@H]3CCCN3C(=O)[C@H](Cc3ccc([N+](=O)[O-])cc3)NC(=O)[C@@H](NC(=O)[C@@H]3C=C4c5cccc6[nH]cc(c56)C[C@H]4N(C)C3)C(C)C)cc2)cc1)C(N)=O |  | Active | 
CC(=O)N[C@@H](CCC(=O)NCCNC(=O)[C@@H]1CCCN1C(=O)[C@H](Cc1ccc([N+](=O)[O-])cc1)NC(=O)[C@@H](NC(=O)[C@@H]1C=C2c3cccc4[nH]cc(c34)C[C@H]2N(C)C1)C(C)C)C(N)=O | Active | Active | 
CC(=O)N[C@@H](CCCCNC(=O)[C@@H]1CCCN1C(=O)[C@H](Cc1ccc([N+](=O)[O-])cc1)NC(=O)[C@@H](NC(=O)[C@@H]1C=C2c3cccc4[nH]cc(c34)C[C@H]2N(C)C1)C(C)C)C(=O)NCCCC[C@H](NC(=O)CCCC[C@H]1SC[C@H]2NC(=O)N[C@H]21)C(N)=O |  |  | Kd [5]: 2 µM; Kd [6]: 23 µM; Kd [7]: 2.1 µM; Kd [8]: > 50 µM
CC(=O)N[C@@H](CCC(=O)Nc1ccc(Sc2ccc(NC(=O)C3CCCN(C(=O)[C@H](Cc4ccc(F)cc4)NC(=O)[C@H](Cc4ccc([N+](=O)[O-])cc4)NC(=O)[C@@H]4C=C5c6cccc7[nH]cc(c67)C[C@H]5N(C)C4)C3)cc2)cc1)C(N)=O (stereo not given in full) |  | Active | 
CC(=O)N[C@@H](CCC(=O)NCCCCCCNC(=O)[C@@H]1CCCN1C(=O)[C@H](Cc1ccc([N+](=O)[O-])cc1)NC(=O)[C@@H](NC(=O)[C@@H]1C=C2c3cccc4[nH]cc(c34)C[C@H]2N(C)C1)C(C)C)C(N)=O | Active | Active | 
CC(C)[C@H](NC(=O)[C@@H]1C=C2c3cccc4[nH]cc(c34)C[C@H]2N(C)C1)C(=O)N[C@@H](Cc1ccc([N+](=O)[O-])cc1)C(=O)N1CCC[C@H]1C(=O)NCCCCCC(=O)NCCCC[C@H](NC(=O)CCCC[C@H]1SC[C@H]2NC(=O)N[C@H]21)C(N)=O |  |  | Kd [5]: 0.26 µM; Kd [6]: 7 µM; Kd [7]: 0.107 µM; Kd [8]: 3.2 µM
CC(=O)N[C@@H](CCCCNC(=O)[C@@H]1CCCN1C(=O)[C@H](Cc1ccc([N+](=O)[O-])cc1)NC(=O)[C@@H](NC(=O)[C@@H]1C=C2c3cccc4[nH]cc(c34)C[C@H]2N(C)C1)C(C)C)C(N)=O | Active | Active | 
CC(=O)N[C@@H](CCCCNC(=O)CCCCCNC(=O)C1CCCN(C(=O)[C@H](Cc2ccc(F)cc2)NC(=O)[C@H](Cc2ccc([N+](=O)[O-])cc2)NC(=O)[C@@H]2C=C3c4cccc5[nH]cc(c45)C[C@H]3N(C)C2)C1)C(N)=O (stereo not given in full) |  |  | Activity [2]: Active; Activity [3]: Active
CC(=O)N[C@@H](CCCCNC(=O)CCC(=O)NCCNC(=O)[C@@H]1CCCN1C(=O)[C@H](Cc1ccc([N+](=O)[O-])cc1)NC(=O)[C@@H](NC(=O)[C@@H]1C=C2c3cccc4[nH]cc(c34)C[C@H]2N(C)C1)C(C)C)C(N)=O |  | Active | 
